Experimental data gathered from unrelated publications.
Each line is one published result; the experiments were not run side by side.
DYRK2: Dual specificity tyrosine-phosphorylation-regulated kinase 2 (DYRK2, Homo sapiens, UniProt Q92630)
ADAM17: Disintegrin and metalloproteinase domain-containing protein 17 (ADAM17, Homo sapiens, UniProt P78536)

`CC(C)C[C@H](NC(=O)[C@H](Cc1ccccc1)NC(=O)c1cnccn1)B(O)O` gave an inhibition of 61.8% (Cathepsin G (CTSG, Homo sapiens, UniProt P08311); enzyme activity; inhibitor; 33 µM).
For `CN(CCN1CCC(OC(=O)Nc2ccccc2-c2ccccc2)CC1)C(=O)c1ccc(CN2CCC(C(N)=O)CC2)cc1`, the inhibition was -12% (4-aminobutyrate aminotransferase, mitochondrial (Rattus norvegicus, UniProt P50554); enzyme activity; inhibitor; 1 µM).
With `C#Cc1n[nH]c2c(-c3cn([C@@H](C)c4ccccn4)c(=O)[nH]c3=O)cc(F)cc12` the inhibition was -0.2% (DYRK2; enzyme activity; inhibitor; 0.1 µM).
With `COc1cc(Nc2ncc(F)c(Nc3ccc4c(n3)NC(=O)C(C)(C)O4)n2)cc(OC)c1OC` the inhibition was 0% (Serine/threonine-protein kinase 32B (STK32B, Homo sapiens, UniProt Q9NY57); binding; competition with immobilised ligand; 10 µM).
`CCOC(=O)c1ccc(OC(=O)CCCCCNC(=N)N)cc1` has an inhibition of 7% (ADAM17; enzyme activity; inhibitor; 10 µM).
`Cn1cc(-c2cc(F)cc(N3CCn4c(cc5c4CCCC5)C3=O)c2CO)cc(Nc2ccc(N3CCN(C4COC4)CC3)cn2)c1=O` gave an inhibition of -7% (Phosphatidylinositol 4,5-bisphosphate 3-kinase catalytic subunit alpha isoform (PIK3CA, Homo sapiens, UniProt P42336); enzyme activity; inhibitor; 0.1 µM).
The inhibition of `C[C@H](C(=O)N[C@H]1COc2ccccc2[C@@H]1S(C)(=O)=O)c1ccc(F)cc1` is reported as 26% (Vasopressin V1b receptor (AVPR1B, Homo sapiens, UniProt P47901); cell-free assay; 10 µM).
`C#Cc1n[nH]c2c(-c3cn([C@@H](C)c4ccccc4)c(=O)[nH]c3=O)cc(F)cc12` has an inhibition of 7.9% (DYRK2; enzyme activity; inhibitor; 0.1 µM).
`COc1c2c(cc3c1OCO3)CC[N+](C)=C2.[Cl-]` gave an inhibition of 9.2% (Glycogen synthase kinase-3 beta (GSK3B, Homo sapiens, UniProt P49841); enzyme activity; inhibitor; ADP detection; 100 µM).
`c1ccc(C(NCCNC(c2ccccc2)c2ccccc2)c2ccccc2)cc1` has an inhibition of -14% (Gamma-aminobutyric acid type B receptor subunit 1 (GABBR1, Homo sapiens, UniProt Q9UBS5); cell-free assay; 10 µM).
`CC(C)C[C@H](CC(=O)NO)C(=O)N[C@H](C(=O)N[C@@H](C)C(=O)NCCN)C(C)(C)C` gave an inhibition of 0% (ADAM17; enzyme activity; inhibitor; 0.1 µM).
